In brackets after ≈: the same amount, converted by molar mass.
Legend:
Format in all cases: functional
[1] = tested on: Pseudomonas aeruginosa; assay: Antimicrobial activity against Pseudomonas aeruginosa isolate PA399 expressing VIM-2 beta-lactamase
[2] = tested on: Pseudomonas aeruginosa; assay: Antimicrobial activity against Pseudomonas aeruginosa isolate PA462 expressing VIM-2 beta-lactamase
[3] = tested on: Pseudomonas aeruginosa; assay: Antimicrobial activity against Pseudomonas aeruginosa isolate PA465 expressing VIM-2 beta-lactamase
[4] = tested on: Pseudomonas aeruginosa; assay: Antimicrobial activity against Pseudomonas aeruginosa isolate PA469 expressing VIM-2 beta-lactamase
[5] = tested on: Pseudomonas aeruginosa; assay: Antimicrobial activity against Pseudomonas aeruginosa isolate PA475 expressing VIM-2 beta-lactamase
[6] = tested on: Pseudomonas aeruginosa; assay: Antimicrobial activity against Pseudomonas aeruginosa isolate PA477 expressing VIM-2 beta-lactamase
[7] = tested on: Pseudomonas aeruginosa; assay: Antimicrobial activity against Pseudomonas aeruginosa isolate PA481 expressing VIM-2 beta-lactamase
[8] = tested on: Pseudomonas aeruginosa; assay: Antimicrobial activity against Pseudomonas aeruginosa isolate PA500 expressing VIM-1 beta-lactamase
[9] = tested on: Pseudomonas aeruginosa; assay: Antimicrobial activity against Pseudomonas aeruginosa isolate PA510 expressing VIM-2 beta-lactamase
[10] = tested on: Pseudomonas aeruginosa; assay: Antimicrobial activity against metallo-beta-lactamase-negative Pseudomonas aeruginosa isolate PA459
Outline: (§1)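 MBL-negative clinical P. aeruginosa isolates with reduced imipenem susceptibility, collected at the study hospital, some from cystic fibrosis patients. Species identity was confirmed by automated Gram-negative identification card. MIC was read in μg/ml.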

[11] = tested on: Pseudomonas aeruginosa; assay: Antimicrobial activity against metallo-beta-lactamase-negative Pseudomonas aeruginosa isolate PA479
[12] = tested on: Pseudomonas aeruginosa; assay: Antimicrobial activity against metallo-beta-lactamase-negative Pseudomonas aeruginosa isolate PA483
[13] = tested on: Pseudomonas aeruginosa; assay: Antimicrobial activity against metallo-beta-lactamase-negative Pseudomonas aeruginosa isolate PA494
[14] = tested on: Pseudomonas aeruginosa; assay: Antimicrobial activity against metallo-beta-lactamase-negative Pseudomonas aeruginosa isolate PA509
[15] = tested on: Pseudomonas aeruginosa; assay: Antimicrobial activity against Pseudomonas aeruginosa PA431 expressing IMP-1 beta-lactamase
Outline: (§2)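 Well-characterized MBL-producing control strains from earlier studies: nine P. aeruginosa and one A. baumannii. MIC was read in μg/ml and used to set screening breakpoints for MBL producers.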

[16] = tested on: Pseudomonas aeruginosa; assay: Antimicrobial activity against Pseudomonas aeruginosa PA552 expressing IMP-1 beta-lactamase; outline: as §2
[17] = tested on: Pseudomonas aeruginosa; assay: Antimicrobial activity against Pseudomonas aeruginosa PA386 expressing IMP-13 beta-lactamase; outline: as §2
[18] = tested on: Pseudomonas aeruginosa; assay: Antimicrobial activity against Pseudomonas aeruginosa PA550 expressing VIM-1 beta-lactamase; outline: as §2
[19] = tested on: Pseudomonas aeruginosa; assay: Antimicrobial activity against Pseudomonas aeruginosa PA373 expressing VIM-2 beta-lactamase; outline: as §2
[20] = tested on: Pseudomonas aeruginosa; assay: Antimicrobial activity against Pseudomonas aeruginosa PA399 expressing VIM-2 beta-lactamase; outline: as §2
[21] = tested on: Pseudomonas aeruginosa; assay: Antimicrobial activity against Pseudomonas aeruginosa PA430 expressing VIM-4 beta-lactamase; outline: as §2
[22] = tested on: Pseudomonas aeruginosa; assay: Antimicrobial activity against Pseudomonas aeruginosa PA554 expressing GIM-1 beta-lactamase; outline: as §2
[23] = tested on: Acinetobacter baumannii; assay: Antimicrobial activity against Acinetobacter baumannii AB551 expressing SIM-1 beta-lactamase; outline: as §2
[24] = tested on: Pseudomonas aeruginosa; assay: Antimicrobial activity against Pseudomonas aeruginosa PA553 expressing SPM-1 beta-lactamase; outline: as §2
[25] = tested on: Pseudomonas aeruginosa; assay: Antimicrobial activity against metallo-beta-lactamase-negative Pseudomonas aeruginosa isolate PA339; outline: as §1
[26] = tested on: Pseudomonas aeruginosa; assay: Antimicrobial activity against metallo-beta-lactamase-negative Pseudomonas aeruginosa isolate PA340; outline: as §1
[27] = tested on: Pseudomonas aeruginosa; assay: Antimicrobial activity against metallo-beta-lactamase-negative Pseudomonas aeruginosa isolate PA341; outline: as §1
[28] = tested on: Pseudomonas aeruginosa; assay: Antimicrobial activity against metallo-beta-lactamase-negative Pseudomonas aeruginosa isolate PA342; outline: as §1
[29] = tested on: Pseudomonas aeruginosa; assay: Antimicrobial activity against metallo-beta-lactamase-negative Pseudomonas aeruginosa isolate PA346; outline: as §1
[30] = tested on: Pseudomonas aeruginosa; assay: Antimicrobial activity against metallo-beta-lactamase-negative Pseudomonas aeruginosa isolate PA349; outline: as §1
[31] = tested on: Pseudomonas aeruginosa; assay: Antimicrobial activity against metallo-beta-lactamase-negative Pseudomonas aeruginosa isolate PA350; outline: as §1
[32] = tested on: Pseudomonas aeruginosa; assay: Antimicrobial activity against metallo-beta-lactamase-negative Pseudomonas aeruginosa isolate PA352; outline: as §1
[33] = tested on: Pseudomonas aeruginosa; assay: Antimicrobial activity against metallo-beta-lactamase-negative Pseudomonas aeruginosa isolate PA355; outline: as §1
[34] = tested on: Pseudomonas aeruginosa; assay: Antimicrobial activity against metallo-beta-lactamase-negative Pseudomonas aeruginosa isolate PA356; outline: as §1
[35] = tested on: Pseudomonas aeruginosa; assay: Antimicrobial activity against metallo-beta-lactamase-negative Pseudomonas aeruginosa isolate PA360; outline: as §1
[36] = tested on: Pseudomonas aeruginosa; assay: Antimicrobial activity against metallo-beta-lactamase-negative Pseudomonas aeruginosa isolate PA361; outline: as §1
[37] = tested on: Pseudomonas aeruginosa; assay: Antimicrobial activity against metallo-beta-lactamase-negative Pseudomonas aeruginosa isolate PA362; outline: as §1
[38] = tested on: Pseudomonas aeruginosa; assay: Antimicrobial activity against metallo-beta-lactamase-negative Pseudomonas aeruginosa isolate PA364; outline: as §1
[39] = tested on: Pseudomonas aeruginosa; assay: Antimicrobial activity against metallo-beta-lactamase-negative Pseudomonas aeruginosa isolate PA368; outline: as §1
[40] = tested on: Pseudomonas aeruginosa; assay: Antimicrobial activity against metallo-beta-lactamase-negative Pseudomonas aeruginosa isolate PA370; outline: as §1
[41] = tested on: Pseudomonas aeruginosa; assay: Antimicrobial activity against metallo-beta-lactamase-negative Pseudomonas aeruginosa isolate PA376
[42] = tested on: Pseudomonas aeruginosa; assay: Antimicrobial activity against metallo-beta-lactamase-negative Pseudomonas aeruginosa isolate PA377; outline: as §1
[43] = tested on: Pseudomonas aeruginosa; assay: Antimicrobial activity against metallo-beta-lactamase-negative Pseudomonas aeruginosa isolate PA380; outline: as §1
[44] = tested on: Pseudomonas aeruginosa; assay: Antimicrobial activity against metallo-beta-lactamase-negative Pseudomonas aeruginosa isolate PA381; outline: as §1
[45] = tested on: Pseudomonas aeruginosa; assay: Antimicrobial activity against metallo-beta-lactamase-negative Pseudomonas aeruginosa isolate PA382; outline: as §1
[46] = tested on: Pseudomonas aeruginosa; assay: Antimicrobial activity against metallo-beta-lactamase-negative Pseudomonas aeruginosa isolate PA395; outline: as §1
[47] = tested on: Pseudomonas aeruginosa; assay: Antimicrobial activity against metallo-beta-lactamase-negative Pseudomonas aeruginosa isolate PA734 isolated from patient with cystic fibrosis; outline: as §1
[48] = tested on: Pseudomonas aeruginosa; assay: Antimicrobial activity against metallo-beta-lactamase-negative Pseudomonas aeruginosa isolate PA736 isolated from patient with cystic fibrosis; outline: as §1
[49] = tested on: Pseudomonas aeruginosa; assay: Antimicrobial activity against metallo-beta-lactamase-negative Pseudomonas aeruginosa isolate PA758 isolated from patient with cystic fibrosis; outline: as §1
[50] = tested on: Pseudomonas aeruginosa; assay: Antimicrobial activity against metallo-beta-lactamase-negative Pseudomonas aeruginosa isolate PA774 isolated from patient with cystic fibrosis; outline: as §1
[51] = tested on: Pseudomonas aeruginosa; assay: Antimicrobial activity against metallo-beta-lactamase-negative Pseudomonas aeruginosa isolate PA460

SMILES: CO/N=C(\C(=O)N[C@@H]1C(=O)N2C(C(=O)[O-])=C(C[N+]3(C)CCCC3)CS[C@H]12)c1csc(N)n1 [CEFEPIME]
- MIC [1]: ≥ 64 µg/mL
- MIC [2]: ≥ 64 µg/mL
- MIC [3]: ≥ 64 µg/mL
- MIC [4]: ≥ 64 µg/mL
- MIC [5]: ≥ 64 µg/mL
- MIC [6]: ≥ 64 µg/mL
- MIC [7]: ≥ 64 µg/mL
- MIC [8]: ≥ 64 µg/mL
- MIC [9]: ≥ 64 µg/mL
- MIC [10]: 8 µg/mL (≈ 16.6 µM)
- MIC [11]: ≥ 64 µg/mL
- MIC [12]: 32 µg/mL (≈ 66.6 µM)
- MIC [13]: 8 µg/mL (≈ 16.6 µM)
- MIC [14]: 16 µg/mL (≈ 33.3 µM)

SMILES: C[C@@H](O)[C@H]1C(=O)N2C(C(=O)O)=C(SCCNC=N)C[C@H]12 [IMIPENEM ANHYDROUS]
- MIC [15]: 8 µg/mL (≈ 26.7 µM)
- MIC [16]: ≥ 16 µg/mL
- MIC [17]: ≥ 16 µg/mL
- MIC [18]: ≥ 16 µg/mL
- MIC [19]: ≥ 16 µg/mL
- MIC [20]: ≥ 16 µg/mL
- MIC [21]: ≥ 16 µg/mL
- MIC [22]: ≥ 16 µg/mL
- MIC [23]: ≥ 16 µg/mL
- MIC [24]: ≥ 16 µg/mL
- MIC [25]: ≥ 16 µg/mL
- MIC [26]: 8 µg/mL (≈ 26.7 µM)
- MIC [27]: ≥ 16 µg/mL
- MIC [28]: ≥ 16 µg/mL
- MIC [29]: ≥ 16 µg/mL
- MIC [30]: ≥ 16 µg/mL
- MIC [31]: ≥ 16 µg/mL
- MIC [32]: ≥ 16 µg/mL
- MIC [33]: ≥ 16 µg/mL
- MIC [34]: ≥ 16 µg/mL
- MIC [35]: 8 µg/mL (≈ 26.7 µM)
- MIC [36]: ≥ 16 µg/mL
- MIC [37]: 8 µg/mL (≈ 26.7 µM)
- MIC [38]: 8 µg/mL (≈ 26.7 µM)
- MIC [39]: ≥ 16 µg/mL
- MIC [40]: ≥ 16 µg/mL
- MIC [41]: ≥ 16 µg/mL
- MIC [42]: ≥ 16 µg/mL
- MIC [43]: 8 µg/mL (≈ 26.7 µM)
- MIC [44]: ≥ 16 µg/mL
- MIC [45]: ≥ 16 µg/mL
- MIC [46]: ≥ 16 µg/mL
- MIC [47]: ≥ 16 µg/mL
- MIC [48]: 8 µg/mL (≈ 26.7 µM)
- MIC [49]: ≥ 16 µg/mL
- MIC [50]: ≥ 16 µg/mL
- MIC [1]: ≥ 16 µg/mL
- MIC [2]: ≥ 16 µg/mL
- MIC [3]: ≥ 16 µg/mL
- MIC [4]: ≥ 16 µg/mL
- MIC [5]: ≥ 16 µg/mL
- MIC [6]: ≥ 16 µg/mL
- MIC [7]: ≥ 16 µg/mL
- MIC [8]: ≥ 16 µg/mL
- MIC [9]: ≥ 16 µg/mL
- MIC [10]: ≥ 16 µg/mL
- MIC [51]: ≥ 16 µg/mL
- MIC [11]: 8 µg/mL (≈ 26.7 µM)
- MIC [12]: ≥ 16 µg/mL
- MIC [13]: ≥ 16 µg/mL
- MIC [14]: ≥ 16 µg/mL

Reference: ChEMBL document CHEMBL1275252, “First survey of metallo-beta-lactamases in clinical isolates of Pseudomonas aeruginosa in a German university hospital” (2010)
